The source made the active and inactive calls. The rule behind the calls is not given here.

The source of these data is ChEMBL document CHEMBL1152900, “Synthesis and evaluation of the antioxidant and anti-inflammatory activity of novel coumarin-3-aminoamides and their alpha-lipoic acid adducts” (Eur J Med Chem, 2009).

Series [1] can be described thus: Acute toxicity in rat assessed as survival up to 0.5 mmol/kg after 24 hrs. It is filed as organism-based. As to conditions: in vivo, read-out: Activity. An outline of the steps:
(§1)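 Rats were split into 5 groups of 6–8 animals each and injected with graded doses of 0.1–0.5 mmol/kg body weight. Animals were then scored for survival and examined macroscopically and at autopsy.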

In the next series the test system is Glycine max. As to the kind of experiment: Inhibition of soybean lipoxygenase assessed as conversion of sodium linoleate to 13-hydroperoxylinoleic acid at 0.1 mM. An outline of the steps:
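Soybean lipoxygenase (enzyme solution 1/9 × 10^-4 w/v in saline) was incubated at room temperature with sodium linoleate 0.1 mM and test compounds in ethanol. Conversion to 13-hydroperoxylinoleic acid was followed at 234 nm and compared with a standard inhibitor. At least triplicate.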

The nature of series [2]: Antioxidant activity assessed as reduction of DPPH activity at 0.5 mM after 20 mins. It is filed as functional. Details: scale not given: the % may be the effect or the level left. An outline of the steps: (§2)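 DPPH at 0.05 mM final in absolute ethanol was mixed with test compounds in ethanol at 0.1 or 0.5 mM final, with ethanol as the control. After 20 and 60 min at room temperature, absorbance was read at 517 nm. At least triplicate.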
In general terms: The DPPH test is a chemical assay of radical scavenging.

Series [3] has as its system Rattus norvegicus. As to the kind of experiment: In vivo antiinflammatory activity in Fisher 344 rat assessed as inhibition of carrageenan-induced paw edema at 0.01 mmol/kg, ip administered simultaneously with carrageenan measured after 3.5 hrs. It is filed as functional. The conditions noted are these: Fisher 344, ip. Put shortly:
(§3)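 Rats of both sexes (pregnant females excluded), bred in-house and fasted during the experiment; 6–15 per group, run twice. Test agents were suspended in water with a few drops of Tween 80 and given ip at the time of carrageenin injection. Rats were killed 3.5 h later. Injected minus uninjected paw weight gave % edema inhibition versus water-treated controls.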
In general terms: In the carrageenan paw model, swelling and tenderness develop within hours.

The nature of series [4]: Antioxidant activity against hydroxyl radical assessed as inhibition of formaldehyde production at 0.1 mM after 30 mins relative to DMSO. Type of series: functional. Details: scale not given: the % may be the effect or the level left. Put shortly: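 Hydroxyl radicals were generated with Fe3+, DMSO 33 mM and ascorbic acid 10 mM in 50 mM phosphate buffer, pH 7.4, with test compound at 0.1 mM final. Mixtures were incubated 30 min at 37 °C, stopped with CCl3COOH (17% w/v), and formaldehyde was read spectrophotometrically at 412. At least triplicate.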

Series [5] can be described thus: Antioxidant activity assessed as reduction of DPPH activity at 0.1 mM after 20 mins. Type of series: functional. Details: scale not given: the % may be the effect or the level left. An outline of the steps:
as §2

Series [6] can be described thus: Antioxidant activity assessed as reduction of DPPH activity at 0.1 mM after 60 mins. Details: scale not given: the % may be the effect or the level left. It is filed as functional. An outline of the steps: as §2
Series [7] in a line: Antioxidant activity assessed as reduction of DPPH activity at 0.5 mM after 60 mins. It is filed as functional. Details: scale not given: the % may be the effect or the level left. Put shortly: as §2
For series [8], the system named is Rattus norvegicus. As to the kind of experiment: Acute toxicity in rat assessed as mortality up to 0.5 mmol/kg after 24 hrs by macroscopic analysis. It is filed as organism-based. The conditions noted are these: in vivo. Put shortly:
as §1

In series [9] the test system is Rattus norvegicus. As to the kind of experiment: Acute toxicity in rat assessed as mortality up to 0.5 mmol/kg after 24 hrs by autopsy. It is filed as organism-based. The conditions noted are these: in vivo. An outline of the steps: as §1
The subject of series [10] is Rattus norvegicus. As to the kind of experiment: Antiinflammatory activity in Fisher 344 rat assessed as inhibition of carrageenan-induced paw edema at 0.001 mmol/kg, ip administered simultaneously with carrageenan measured after 3.5 hrs. It is filed as functional. As to conditions: Fisher 344, ip.
The test system of series [11] is Rattus norvegicus. As to the kind of experiment: Antiinflammatory activity in Fisher 344 rat assessed as inhibition of carrageenan-induced paw edema at 0.01 mmol/kg, ip administered simultaneously with carrageenan measured after 3.5 hrs. The conditions noted are these: Fisher 344, ip. It is filed as functional. Put shortly: as §3

What is called inhibition is the drop in the measured response relative to a control, in per cent. As usually defined, the inhibition in vivo is the change of the read-out against control, counted positive when it falls. As for `CCOC(=O)c1c(O)oc2ccccc2c1=O`, the survival at 24 h in series [1] was 80%. Further, the inhibition in the series on Glycine max turned out to be 93%. In addition, the Activity in series [2] is 20%; in series [4], 91%; in series [5], 15%; in series [6] it was 27%; in series [7] it was 13%; with Rattus norvegicus [8] it was “Non-toxic”. The Activity result in the series with Rattus norvegicus [9] is reported as “Non-toxic”. Further, the inhibition in vivo at 10 µmol/kg with Rattus norvegicus [3] came to 63%.
For the molecule `O=C(O)CCCCC1CCSS1` (stereo not drawn) [LIPOIC ACID, ALPHA], the inhibition in the series with Glycine max came out at 29.1%. Also, the Activity was 5% in [2]; 38.6% in series [4]; 20% in [5]; 27% in series [6]; 7% in series [7]. Further, the inhibition in vivo at 10 µmol/kg with Rattus norvegicus [3] amounted to 29.6%.
Take `COc1ccc2c(c1)c(CC(=O)O)c(C)n2C(=O)c1ccc(Cl)cc1` [INDOMETHACIN]: the inhibition in vivo at 10 µmol/kg in the series with Rattus norvegicus [3] was determined as 47%.
Consider `CC(Cc1ccc(O)c(O)c1)C(C)Cc1ccc(O)c(O)c1` (stereo not given), for which, in the series on Glycine max, the inhibition worked out at 84%. Besides, the Activity in series [2] is 97%; in series [6], 83%; in series [7], 98%.
As to `Nc1ccccc1NC(=O)c1c(O)c2ccccc2oc1=O`, the survival at 24 h in [1] was 80%. For the same molecule, in the series with Glycine max, the inhibition was found to be 23%. Also, the Activity in series [2] was 85%; in series [5], 90%; in [6], 93%; in series [7] it was 83%; with Rattus norvegicus [8], “Non-toxic”; in the series with Rattus norvegicus [9] it was “Non-toxic”. Moreover, the inhibition in vivo at 10 µmol/kg in the series on Rattus norvegicus [3] came out at 57%. Further, the result in [4] was inactive.
As to `NCCCCCCNC(=O)c1c(O)oc2ccccc2c1=O`, the survival at 24 h in series [1] turned out to be 80%. For the same molecule, in the series on Glycine max, the inhibition was found to be 52%. Further, the Activity in [2] is 5%; in series [4], 100%; in series [5], 3%; in [6], 3%; in series [7], 5%; in the series on Rattus norvegicus [8], “Non-toxic”. Also, the Activity result in the series on Rattus norvegicus [9] is “Non-toxic”. The inhibition in vivo at 10 µmol/kg in the series with Rattus norvegicus [3] stood at 49%.
For the molecule `CCOC(=O)c1c(O)c2cc(C)ccc2oc1=O`, the survival at 24 h in series [1] was 80%. Besides, the inhibition with Glycine max was found to be 93%. The Activity was 20% in [2]; 81% in series [4]; 18% in series [5]; 8% in series [6]; 33% in [7]; “Non-toxic” in the series with Rattus norvegicus [8]. In the series on Rattus norvegicus [9], the Activity entry is “Non-toxic”. Further, the inhibition in vivo at 10 µmol/kg with Rattus norvegicus [3] was 41%.
On to `NCCCCCCCCNC(=O)c1c(O)c2ccccc2oc1=O`, for which, in series [1], the survival at 24 h amounted to 80%. Further, in the series with Glycine max, the inhibition result is “inactive”. Besides, the Activity in series [2] was 9%; in series [5], 17%; in [6], 8%; in series [7] it was 19%; in the series on Rattus norvegicus [8] it was “Non-toxic”; in the series on Rattus norvegicus [9], “Non-toxic”. Moreover, the inhibition in vivo at 10 µmol/kg in the series on Rattus norvegicus [3] came to 48%. In addition, in series [4], the outcome was inactive.
Consider `Cc1ccc2oc(=O)c(C(=O)NCCCCCCCCNC(=O)CCCCC3CCSS3)c(O)c2c1` (stereo not given), for which, in series [1], the survival at 24 h is 80%. In the series with Rattus norvegicus [10], the inhibition in vivo at 1 µmol/kg was 60%. The inhibition in the series with Glycine max came out at 8.3%. Moreover, the Activity was 89% in series [2]; 100% in series [4]; 69% in series [5]; 65% in [6]; 87% in series [7]; “Non-toxic” in the series on Rattus norvegicus [8]. In addition, the Activity entry in the series on Rattus norvegicus [9] is on record as “Non-toxic”. Further, the inhibition in vivo at 10 µmol/kg in the series on Rattus norvegicus [11] is 73%.
As to `O=C(CCCCC1CCSS1)NCCCCCCNC(=O)c1c(O)c2ccccc2oc1=O` (stereo not given), the survival at 24 h in series [1] was found to be 80%. The inhibition in vivo at 1 µmol/kg in the series on Rattus norvegicus [10] was determined as 61%. For the same molecule, the inhibition in the series on Glycine max turned out to be 18%. Moreover, the Activity in [2] was 23%; in series [4], 96%; in [5] it was 15%; in series [6], 18%; in series [7], 12%; in the series on Rattus norvegicus [8], “Non-toxic”. The Activity entry in the series with Rattus norvegicus [9] is reported as “Non-toxic”. In addition, the inhibition in vivo at 10 µmol/kg with Rattus norvegicus [11] was 72%.
For the molecule `Cc1c(C)c2c(c(C)c1O)CCC(C)(C(=O)O)O2` (stereo not given), the Activity in [4] stood at 88.2%.
Consider `Cc1ccc2oc(=O)c(C(=O)Nc3ccccc3N)c(O)c2c1`, for which, in series [1], the survival at 24 h was determined as 80%. Also, the inhibition in the series with Glycine max was found to be 22%. Further, the Activity in [2] is 70%; in [4] it was 100%; in series [5] it was 74%; in series [6] it was 65%; in [7], 78%; in the series with Rattus norvegicus [8] it was “Non-toxic”. In addition, in the series with Rattus norvegicus [9], the Activity entry is listed as “Non-toxic”. Besides, the inhibition in vivo at 10 µmol/kg with Rattus norvegicus [3] is 60%.
Regarding `O=C(CCCCC1CCSS1)NCCCCCCCCNC(=O)c1c(O)c2ccccc2oc1=O` (stereo not given), in [1], the survival at 24 h worked out at 80%. The inhibition in the series with Glycine max stood at 33%. Further, the Activity in series [2] is 32%; in series [5], 21%; in series [6], 21%; in series [7], 25%; in the series with Rattus norvegicus [8], “Non-toxic”; in the series on Rattus norvegicus [9], “Non-toxic”. Further, in the series on Rattus norvegicus [3], the inhibition in vivo at 10 µmol/kg is 43%. In addition, the outcome in series [4] was inactive.
With `Cc1ccc2oc(=O)c(C(=O)NCCCCCCCCN)c(O)c2c1`, the survival at 24 h in series [1] turned out to be 80%. Further, the inhibition with Glycine max worked out at 30%. The Activity was 72% in [2]; 100% in series [4]; 58% in series [5]; 68% in [6]; 78% in series [7]; “Non-toxic” in the series with Rattus norvegicus [8]. The Activity result with Rattus norvegicus [9] is “Non-toxic”. In the series on Rattus norvegicus [3], the inhibition in vivo at 10 µmol/kg was 59%.
Take `NCCNC(=O)c1c(O)c2ccccc2oc1=O`: the survival at 24 h in series [1] came to 80%. Besides, in the series on Glycine max, the inhibition is 100%. For the same molecule, the outcome in series [2] and in series [7] was inactive. For the same molecule, the inhibition in vivo at 10 µmol/kg with Rattus norvegicus [3] came to 59%. Also, the Activity was 91% in series [4]; 42% in series [5]; 25% in series [6]; “Non-toxic” in the series on Rattus norvegicus [8]; “Non-toxic” in the series with Rattus norvegicus [9].
Regarding `Cc1ccc2oc(=O)c(C(=O)NCCN)c(O)c2c1`, the survival at 24 h in series [1] came out at 80%. For the same molecule, in the series on Glycine max, the inhibition is 14%. Further, the Activity in series [2] was 70%; in [4] it was 100%; in series [5], 48%; in series [6], 59%; in series [7], 65%; in the series with Rattus norvegicus [8], “Non-toxic”. Further, in the series with Rattus norvegicus [9], the Activity result is “Non-toxic”. In addition, the inhibition in vivo at 10 µmol/kg in the series with Rattus norvegicus [3] worked out at 59%.
